This sample holds only a part of the variants without activity. Where only a bound is given, the exact number is not on record here.

This is an account of results in the RNAGym collection of RNA variant scans (doi:10.1126/science.aae0568).

The labels stand for the following.
B1: tRNA (parent)
chain: GUUCCGUUGGCGUAAUGGUAACGCGUCUCCCUCCUAAGGAGAAGACUGCGGGUUCGAGUCCCGUACGGAACG

In this data set the parent is B1. The data set is described as follows: yeast fitness relative to wild type (ratio to wild type); higher = fitter; tRNA-Arg(CCU), competitive growth, 37 C, YPD. The gist of the method:
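For this measurement, the tRNA-Arg(CCU) gene was varied by chemical synthesis at a 3% per-site mutation rate across 69 sites, and each variant was placed at the native genomic locus in Saccharomyces cerevisiae. The pooled strains went through a 24-hour competition in YPD at 37°C in six parallel replicates, with amplicons from start and end populations read by 100-nucleotide paired-end sequencing. Darwinian fitness relative to wild type followed from the change in each genotype's frequency. Genotypes needed ≥ 100 starting reads, and estimates < 0.5 were set to 0.5.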
Turning to G9A C11U C49A G67U, the yeast fitness was at most 0.5.
For the variant U8G A14U G50A A57U A70G, the yeast fitness is at most 0.5.
The result for G9C G10C C66U reads at most 0.5; that for G9C C27G G44A A57G, 0.691; that for G9A G51C, 0.539.
Regarding G9A C24G C34G C55A A65G, the yeast fitness was at most 0.5.
The result for G9C C24U U26G C62G A70U reads at most 0.5.
Consider G9A C31A G41C C55U, for which the yeast fitness was at most 0.5.
Under G9A G12U A14U U53A U54C stands at most 0.5.
The result for U8C G12C C55U A70C reads 0.542.
Under G9C A14C A69U stands at most 0.5.
As for G9C G12A U35G, the yeast fitness is at most 0.5.
The result for G9A C24G C34G A45C A65G reads at most 0.5.
Under G9A C11G U13G G23C C34U C55U stands at most 0.5; under G9C A15C U16C C34G C66A A69C, at most 0.5.
U8G G51A A65U: the yeast fitness is at most 0.5.
The result for U8C G41A A65G reads 0.63.
The result for G9C C22U U26C G58C G68U reads at most 0.5; that for G9C G10C C29G C46A C66U, at most 0.5; that for G9C C24A A45G C46G, 0.597.
G9C A20G U35C A36G: the yeast fitness was at most 0.5.
As for G9A G18A A21C C29U G58C C66G, the yeast fitness is at most 0.5.
Under U8C U16A U19A C22U U28C stands at most 0.5; under G9A C46A C55U, 0.543; under G9A C29A G56C, at most 0.5.
For G9A G51C G52C, the yeast fitness was at most 0.5.
As to G9A A15U U59A A65C, the yeast fitness came out at 0.654.
Under G9A C27A stands 0.955; under G9A C11A U35C G50C, at most 0.5.
Regarding U8C U47C U59A A70G, the yeast fitness was at most 0.5.
Under U8C G18A G23C C31G G38C G41A stands 0.635; under U8G C49G U53C C60A A69U, at most 0.5; under G9A G44A C46U A69C, 0.787.
Regarding G9C A15G C30U C46A U54A A57G, the yeast fitness was at most 0.5.
In the case of G9A C30U A57G, the yeast fitness was at most 0.5.
As for G9A C30U G44A, the yeast fitness turned out to be 0.615.
Take G9C A21G C34G: the yeast fitness was at most 0.5.
As for G9A A14G C29G, the yeast fitness is at most 0.5.
Under U8G C27A stands 0.564; under G9C C27U A36G A42U, 0.76; under U8C G12A G48C, 0.675.
Take U8G A14G G18A U47A: the yeast fitness was at most 0.5.
The result for G9A C11A A14C U16A C31A C62U reads at most 0.5; that for U8C U13C C24A A37G, 0.761.
Under U8C G9A G12A stands 0.529; under G9C A21G G44C U47C A70U, at most 0.5.
Under G9A C27G C31U C46G G51C G52A stands at most 0.5.
In the case of U8G U26A C66U G67C, the yeast fitness turned out to be 0.847.
Under G9A C22G A45G stands 0.588; under G9A A42C C66U, 0.543; under U8G U13A C30U G39C, at most 0.5.
As for G9A U16A C30G A57C, the yeast fitness is at most 0.5.
G9A C11U C31U: the yeast fitness turned out to be 0.704.
G9C G38A: the yeast fitness was 0.624.
On to U8G C34G C55G C62A G68A, for which the yeast fitness was at most 0.5.
For U8G G25A A70C, the yeast fitness is 0.544.
Take U8C U19C G23C U53C: the yeast fitness was at most 0.5.
The result for G9C C22G C33G G63C reads at most 0.5; that for G9A C30U C33A A36U A43U U54C G56A, 0.626.
Consider U8C G50A A70U, for which the yeast fitness is 0.736.
Under U8C G12C C61A G67A stands at most 0.5; under U8G A20U A36G, 0.635.
The result for U8G G10A C11G U19G A40G C55U C60U reads 0.511.
The result for U8G C24G G41A A65G reads at most 0.5; that for U8C U26G C30U A40G, at most 0.5; that for G9A C11G C22U A40G A42G, at most 0.5.
Regarding U8G G10C, the yeast fitness is at most 0.5.
Under G9C C24G C27U U47G U53A stands at most 0.5; under U8C G10A G67C, 0.592.
Take G9A C27A A42C C49G G51C A65C: the yeast fitness is at most 0.5.
Turning to U8C G12C C62U, the yeast fitness was determined as 0.587.
Under G9A G10A C31G G52A A65C stands at most 0.5.
For G9C C27A C33A G63A A70G, the yeast fitness is at most 0.5.
The result for U8G U13G G23C A40C G63A reads at most 0.5.
The result for U8C G25C C31U A69C reads at most 0.5; that for G9A A21G C62U G63C A70C, 0.52.
Under G9A C46A stands 0.91.
With G9A G23A G25C U28C A57U A70U, the yeast fitness was at most 0.5.
The result for G9C A14G U16G G23A C33A G44A reads at most 0.5.
For G9A C34G U47C, the yeast fitness was at most 0.5.
The result for G9C C29U A70C reads at most 0.5; that for G9C A36U A40U G44A G63A, at most 0.5.
Take U8G G10C A40C: the yeast fitness is at most 0.5.
Under U8G A20G A37G A43G A70U stands at most 0.5; under G9C A14C A15U G23A C34A G52C G63C, 0.585.
Regarding G9C A15G C24A C49U, the yeast fitness is at most 0.5.
Take G9C G12C C24U C34U C49G: the yeast fitness was determined as 0.658.
The result for G9C A14C A15U G23A C34A G52C reads at most 0.5.
U8C U32G G50A A69U: the yeast fitness turned out to be 0.557.
Regarding U8G G56A, the yeast fitness worked out at 0.568.
Under G9C A20C U47C C66A stands 0.543; under U8C U32C, 0.81.
Take U8G A14U G39A C55G: the yeast fitness is at most 0.5.
Under G9C A20C stands 0.626; under U8G G48A C49G, at most 0.5; under G9A G50A G67A, 0.652.
For the variant G9C C11A U47G A69C, the yeast fitness turned out to be 0.601.
The result for G9A A57G reads 0.933.
For G9C C22G G50A, the yeast fitness is at most 0.5.
Under G9A U13A C24A A45C stands at most 0.5; under G9A A42U U59A G67C, at most 0.5; under G9C A15G G58C, 0.564.
Regarding G9A G52A, the yeast fitness amounted to 0.687.
On to G9C A15G C27A C31G G50A, for which the yeast fitness came to 0.642.
Take G9A C29A A37G: the yeast fitness worked out at 0.513.
The result for G9A A69U reads 1.04; that for G9A A69G, 0.953.
Under G9A G38C G41C A45G stands at most 0.5; under G9C G12A A57C, 0.541; under G9A C31U C60U A65G, at most 0.5.
In the case of G9A C11G U19C C55A, the yeast fitness is at most 0.5.
The result for G9C C33U reads 0.536.
The result for G9C G12C C31A A40U reads at most 0.5; that for G9C C27U G58C, 0.639.
Under G9C A14U A21C C61A stands 0.81.
For U8C U26A C27A, the yeast fitness is at most 0.5.
Under U8G A69U stands 0.575.
For U8C U35C, the yeast fitness is 0.899.
Turning to G9A A14U A21U A69C, the yeast fitness was 0.755.
The result for U8C U13G C22U C49U A65U reads at most 0.5; that for G9A C24U U32G, at most 0.5; that for G9A U53G, 0.661.
As to G9A A20G C30U, the yeast fitness was determined as 0.71.
For G9A U19G U59C C62G A65U, the yeast fitness is at most 0.5.
The result for U8G C24U C29G C31A A45G C61U A65C G67A G68A reads at most 0.5; that for G9C C24U G48C G51A, at most 0.5; that for G9A A14G A20C A42C, at most 0.5.
The result for G9A C11U C29U A65U reads at most 0.5.
Under G9C C22A C34A A70G stands at most 0.5; under G9A C27G A40G G52A, at most 0.5.
With U8C G48A C55A G58C, the yeast fitness was at most 0.5.
Regarding G9A C29U A65U, the yeast fitness was at most 0.5.
On to G9C G10C A36U, for which the yeast fitness was at most 0.5.
G9C A14G G44A U53C A70U: the yeast fitness is at most 0.5.
The result for U8G C30U A45G C60A C66U reads at most 0.5.
Take G9C A42C C49G U53A: the yeast fitness is at most 0.5.
Under G9C C30G A37U U47A stands at most 0.5; under G9A A36G G50C U64C, 0.645.
As to G9A A36U C46U, the yeast fitness is at most 0.5.
Under G9A G44U stands 0.766.
For U8G G17A A20C C22G C29G C34G A70G, the yeast fitness is at most 0.5.
The result for G9C C46U G63A reads 0.69; that for G9C C27U C34G C60A, at most 0.5.
As to G9C A65C, the yeast fitness came out at 0.67.
Consider U8C U19C C55G A70C, for which the yeast fitness is at most 0.5.
For U8C G9C A21C C24G G38A, the yeast fitness was determined as 0.74.
As for G9C C61A, the yeast fitness stood at 0.531.
U8C G68A: the yeast fitness stood at 0.741.
Under G9A C29U U32A A43U stands 0.604.
With G9A C22A C60A, the yeast fitness is 0.705.
The result for G9A G10A C55A A65U G67C reads 0.506; that for G9C G23A, 0.544; that for U8G C11U G48A A69U, at most 0.5.
The result for U8C G18C reads 0.684; that for G9A A65G C66U, 0.815; that for G9A C11A A20U G23A G51A, at most 0.5.
Under U8G G50C stands at most 0.5; under G9A C11A C30G C46U, at most 0.5; under G9A G17C A43U, at most 0.5.
Turning to G9A A15U C31G U53A C55U A57C C60G G67C, the yeast fitness is at most 0.5.
Consider G9A C11G U19C A20G G56A C60G, for which the yeast fitness is at most 0.5.
Under G9A G56A stands 1; under U8C G12C A70C, 0.686; under G9A C11U C66U, 0.779.
The result for G9C C30G A57U C60G reads 0.533; that for G9A G10A C24A G44A, at most 0.5; that for G9A A40C, 0.881.
